The results in this text go back to ChEMBL document CHEMBL4138298, “Synthesis of Novel Tetrahydroisoquinoline CXCR4 Antagonists with Rigidified Side-Chains” (ACS Med Chem Lett, 2018).

Series [1] is described as follows: Permeability of the compound in pH 5.5 buffer after 4 hrs by PAMPA. Type of series: ADME. To be noted: PAMPA, pH 5.5; read-out: permeability. In short, it runs like this: (§1)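 Parallel artificial membrane permeability assay (PAMPA) for passive transcellular permeability, run at pH 7.4 and at pH 5.5, with permeability reported in nm/s.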
A general note: The PAMPA barrier holds no transporters, so it reflects passive diffusion.

In another series the target is Cytochrome P450 2C19 (Homo sapiens, UniProt P33261). Nature of the series: Inhibition of CYP2C19 (unknown origin). It is filed as ADME. To be noted: human.
Series [2] in a line: Metabolic stability in human liver microsomes assessed as parent compound remaining. Type of series: ADME, microsome. (In general: Microsomes from liver hold many membrane-bound enzymes, among them those of drug oxidation.)
The next series addresses Cytochrome P450 2C9 (Homo sapiens, UniProt P11712). Briefly: Inhibition of CYP2C9 (unknown origin). It is filed as ADME.
The target in another series is T1, Cytochrome P450 1A2 (Homo sapiens, UniProt P05177).
T1 sequence (P05177 whole entry): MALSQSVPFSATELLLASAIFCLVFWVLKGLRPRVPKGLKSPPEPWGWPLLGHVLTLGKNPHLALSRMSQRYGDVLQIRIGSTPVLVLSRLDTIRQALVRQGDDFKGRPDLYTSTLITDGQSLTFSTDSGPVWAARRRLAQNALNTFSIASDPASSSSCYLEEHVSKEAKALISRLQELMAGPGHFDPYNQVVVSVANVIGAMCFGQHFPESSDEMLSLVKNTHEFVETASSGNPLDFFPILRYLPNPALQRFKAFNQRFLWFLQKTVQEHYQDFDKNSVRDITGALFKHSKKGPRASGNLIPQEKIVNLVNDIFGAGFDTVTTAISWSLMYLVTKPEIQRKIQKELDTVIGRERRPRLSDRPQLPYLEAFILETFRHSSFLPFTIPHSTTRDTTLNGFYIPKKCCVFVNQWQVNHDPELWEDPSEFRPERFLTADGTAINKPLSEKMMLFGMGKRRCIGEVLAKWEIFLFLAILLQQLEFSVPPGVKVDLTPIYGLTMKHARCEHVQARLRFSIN
Nature of the series: Inhibition of CYP1A2 (unknown origin). Type of series: ADME.

Series [3] is described as follows: Metabolic stability in mouse liver microsomes assessed as parent compound remaining. It is filed as ADME, microsome.
The next series deals with T2, Cytochrome P450 2B6 (Homo sapiens, UniProt P20813).
T2 sequence (P20813 whole entry): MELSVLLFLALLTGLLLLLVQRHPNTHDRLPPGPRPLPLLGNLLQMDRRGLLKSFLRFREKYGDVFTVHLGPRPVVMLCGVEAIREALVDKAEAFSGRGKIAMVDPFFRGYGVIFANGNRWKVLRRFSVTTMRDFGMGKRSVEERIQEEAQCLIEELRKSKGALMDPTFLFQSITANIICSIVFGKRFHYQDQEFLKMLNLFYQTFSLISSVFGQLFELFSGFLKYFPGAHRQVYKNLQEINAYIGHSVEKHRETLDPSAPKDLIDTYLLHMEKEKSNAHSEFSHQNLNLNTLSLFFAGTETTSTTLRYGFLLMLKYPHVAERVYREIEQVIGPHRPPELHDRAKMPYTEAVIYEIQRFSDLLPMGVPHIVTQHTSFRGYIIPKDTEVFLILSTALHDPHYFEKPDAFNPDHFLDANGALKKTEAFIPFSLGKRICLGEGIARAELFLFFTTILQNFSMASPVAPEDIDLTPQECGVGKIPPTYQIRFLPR
Briefly: Inhibition of CYP2B6 (unknown origin). It is filed as ADME.

Another series deals with T3, Cytochrome P450 2A6 (Homo sapiens, UniProt P11509).
T3 sequence (P11509 whole entry): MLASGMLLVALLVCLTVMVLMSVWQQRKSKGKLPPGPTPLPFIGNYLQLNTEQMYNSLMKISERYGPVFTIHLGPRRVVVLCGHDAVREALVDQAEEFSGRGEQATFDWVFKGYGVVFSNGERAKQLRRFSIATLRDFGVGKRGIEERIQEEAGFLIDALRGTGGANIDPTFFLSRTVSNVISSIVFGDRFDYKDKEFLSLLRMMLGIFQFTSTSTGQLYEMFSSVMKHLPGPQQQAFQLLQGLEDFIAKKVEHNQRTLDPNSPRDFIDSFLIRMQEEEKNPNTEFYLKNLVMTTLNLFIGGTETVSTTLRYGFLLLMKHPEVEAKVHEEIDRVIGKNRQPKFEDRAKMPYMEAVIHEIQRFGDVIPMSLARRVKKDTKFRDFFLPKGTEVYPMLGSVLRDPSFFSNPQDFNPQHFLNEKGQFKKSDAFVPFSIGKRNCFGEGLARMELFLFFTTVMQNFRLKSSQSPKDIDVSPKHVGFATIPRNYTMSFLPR
Briefly: Inhibition of CYP2A6 (unknown origin). It is filed as ADME.

For a further series, the target named is T4, Cytochrome P450 2C8 (Homo sapiens, UniProt P10632).
T4 sequence (P10632 whole entry): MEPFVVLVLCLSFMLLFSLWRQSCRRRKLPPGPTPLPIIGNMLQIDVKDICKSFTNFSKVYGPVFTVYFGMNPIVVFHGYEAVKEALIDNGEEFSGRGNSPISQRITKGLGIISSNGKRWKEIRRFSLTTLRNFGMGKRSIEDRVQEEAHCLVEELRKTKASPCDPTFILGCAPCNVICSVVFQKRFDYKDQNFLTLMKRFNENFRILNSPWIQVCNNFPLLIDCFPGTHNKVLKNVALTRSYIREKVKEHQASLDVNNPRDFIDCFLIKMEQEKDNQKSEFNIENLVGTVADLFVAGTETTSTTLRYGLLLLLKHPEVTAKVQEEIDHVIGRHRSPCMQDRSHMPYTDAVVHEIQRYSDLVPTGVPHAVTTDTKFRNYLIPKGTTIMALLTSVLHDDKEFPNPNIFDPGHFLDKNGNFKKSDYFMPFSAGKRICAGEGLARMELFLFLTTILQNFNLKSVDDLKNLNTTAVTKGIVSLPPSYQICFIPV
Nature of the series: Inhibition of CYP2C8 (unknown origin). Type of series: ADME. As to conditions: human; call rule not given here.

A short description of series [4]: Permeability of the compound in pH 7.4 buffer after 4 hrs by PAMPA. It is filed as ADME. To be noted: read-out: permeability. In short, it runs like this: as §1
Series [5] has as its target Muscarinic acetylcholine receptor M3 (Homo sapiens, UniProt P20309). Briefly: Antagonist activity at mAChR M3 in human CCRF-CEM cells assessed as inhibition of acetylcholine-mediated calcium flux incubated for 25 mins followed by acetylcholine stimulation measured for 90 secs. Type of series: functional, cell-based. In general terms: A change in cytosolic calcium serves as a functional read-out for many receptors and channels.

Series [6] is described as follows: Metabolic stability in rat liver microsomes assessed as parent compound remaining. It is filed as ADME, microsome.

The structures appear in SMILES notation.

Cytochrome P450 2C19, sequence (P33261 whole entry): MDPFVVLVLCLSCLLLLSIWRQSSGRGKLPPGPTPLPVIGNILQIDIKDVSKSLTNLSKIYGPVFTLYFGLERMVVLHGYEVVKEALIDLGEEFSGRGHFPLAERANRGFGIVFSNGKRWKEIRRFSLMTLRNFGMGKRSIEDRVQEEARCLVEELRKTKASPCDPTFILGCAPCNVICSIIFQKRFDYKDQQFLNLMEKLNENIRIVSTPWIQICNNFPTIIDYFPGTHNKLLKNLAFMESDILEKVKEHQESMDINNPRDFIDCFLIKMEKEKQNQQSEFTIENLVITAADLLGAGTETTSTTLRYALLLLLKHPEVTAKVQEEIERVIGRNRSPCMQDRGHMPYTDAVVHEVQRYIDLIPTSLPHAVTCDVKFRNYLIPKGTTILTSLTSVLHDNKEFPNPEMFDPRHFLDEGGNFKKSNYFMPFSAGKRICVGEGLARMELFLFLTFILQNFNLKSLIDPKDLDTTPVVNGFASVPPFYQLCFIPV
Cytochrome P450 2C9, sequence (P11712 whole entry): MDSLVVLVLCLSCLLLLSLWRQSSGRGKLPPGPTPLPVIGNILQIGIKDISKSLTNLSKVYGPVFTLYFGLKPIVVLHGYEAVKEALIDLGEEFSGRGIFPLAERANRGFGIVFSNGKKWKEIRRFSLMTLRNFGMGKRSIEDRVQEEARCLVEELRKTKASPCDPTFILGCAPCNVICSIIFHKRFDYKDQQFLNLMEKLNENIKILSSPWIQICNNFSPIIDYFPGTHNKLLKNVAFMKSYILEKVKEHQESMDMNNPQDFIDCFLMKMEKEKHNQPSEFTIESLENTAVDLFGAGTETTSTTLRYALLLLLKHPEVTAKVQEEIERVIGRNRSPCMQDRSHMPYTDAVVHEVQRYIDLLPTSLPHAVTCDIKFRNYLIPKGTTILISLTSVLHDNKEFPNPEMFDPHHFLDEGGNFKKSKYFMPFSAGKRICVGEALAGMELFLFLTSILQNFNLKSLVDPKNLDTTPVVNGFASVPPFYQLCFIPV
Muscarinic acetylcholine receptor M3, sequence (P20309 whole entry): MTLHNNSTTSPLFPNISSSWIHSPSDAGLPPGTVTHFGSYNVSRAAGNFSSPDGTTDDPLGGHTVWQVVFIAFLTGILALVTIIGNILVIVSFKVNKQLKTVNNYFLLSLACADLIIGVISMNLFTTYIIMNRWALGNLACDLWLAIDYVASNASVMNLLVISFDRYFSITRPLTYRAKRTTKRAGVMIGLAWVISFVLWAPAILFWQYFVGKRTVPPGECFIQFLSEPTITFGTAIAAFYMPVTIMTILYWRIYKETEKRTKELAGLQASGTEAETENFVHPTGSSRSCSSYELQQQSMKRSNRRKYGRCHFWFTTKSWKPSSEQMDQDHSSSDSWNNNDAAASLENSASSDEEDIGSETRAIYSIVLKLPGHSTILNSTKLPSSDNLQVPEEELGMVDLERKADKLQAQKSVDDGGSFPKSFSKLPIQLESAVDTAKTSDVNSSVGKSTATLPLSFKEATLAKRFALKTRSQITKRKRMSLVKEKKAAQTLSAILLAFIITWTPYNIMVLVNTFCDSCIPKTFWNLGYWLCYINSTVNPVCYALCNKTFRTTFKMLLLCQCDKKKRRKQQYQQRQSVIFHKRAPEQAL

Take `NC/C=C/CN(C[C@H]1Cc2ccccc2CN1)[C@H]1CCCc2cccnc21`: the results for the Papp at 4 h in series [1] and in series [4] were 260 nm/s and 830 nm/s, respectively. Further, the “inhibition (INH)” value at Cytochrome P450 2C19, at Cytochrome P450 2C9, on Cytochrome P450 1A2, at Cytochrome P450 2B6, against Cytochrome P450 2A6 and on Cytochrome P450 2C8 was “Not Active” each time. Moreover, the Stability in series [2] is 100%; in [3], 11%; in series [6], 34%. In addition, the IC50 in [5] was over 16 µM.

Usually IC50 stands for the midpoint of a concentration-inhibition curve.
